Consider 26 molecules from ChEMBL document CHEMBL1795299, “Pyrrolo[2,3-c]azepine derivatives: a new class of potent protein tyrosine phosphatase 1B inhibitors” (Bioorg Med Chem Lett, 2011).

Activity calls are given as the source filed them. The calls are words filed in the database; no cut-off is given here.

One assay has as its target T1, Tyrosine-protein phosphatase non-receptor type 1 (Homo sapiens, UniProt P18031).
T1 sequence (P18031 whole entry): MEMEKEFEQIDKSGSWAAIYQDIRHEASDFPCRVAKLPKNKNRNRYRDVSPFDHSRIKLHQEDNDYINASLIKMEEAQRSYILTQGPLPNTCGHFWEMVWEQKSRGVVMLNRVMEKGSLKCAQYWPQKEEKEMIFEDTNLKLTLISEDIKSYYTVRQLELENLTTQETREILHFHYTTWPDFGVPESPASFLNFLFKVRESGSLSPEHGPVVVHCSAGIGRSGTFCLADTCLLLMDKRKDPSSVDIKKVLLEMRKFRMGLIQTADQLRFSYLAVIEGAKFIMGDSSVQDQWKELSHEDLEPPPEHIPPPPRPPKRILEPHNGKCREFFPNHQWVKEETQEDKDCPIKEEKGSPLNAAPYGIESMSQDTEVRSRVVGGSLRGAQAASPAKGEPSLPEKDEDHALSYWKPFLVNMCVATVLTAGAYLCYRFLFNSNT
The experiment in a line: Inhibition of human recombinant PTP1B assessed as inhibition of para-nitrophenyl phosphate to para-nitrophenol conversion by spectrophotometry. The method in brief:
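Recombinant human GST-PTP1B, from E. coli BL21 pellets purified on a GST bead column, converts pNPP to p-nitrophenol, measured at 405 nm. Compounds were dissolved in 100% DMSO and tested over a dose series. IC50 came from a sigmoidal dose-response curve with variable slope. BPV(phen) served as the reference.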
On to `COc1ccc(-c2ccc(Cn3ccc4c3C(=O)NCC/C4=N\Nc3ccccn3)cc2)cc1`, for which the IC50 is 14.9 µM.
The same measure, in the same setting: for `CCCCOc1ccc(-c2ccc(Cn3ccc4c3C(=O)NCCC4=O)cc2)cc1` the value was 16.4 µM; for `COc1ccc(-c2ccc(Cn3c4c(c5ccccc53)C(=O)CCNC4=O)cc2)cc1`, 13.9 µM.

A further assay addresses T2, Tyrosine-protein phosphatase non-receptor type 1 (Homo sapiens) (UniProt P18031).
T2 sequence (whole entry): T1 sequence (P18031 whole entry)
The experiment in a line: Inhibition of human recombinant PTP1B assessed as inhibition of para-nitrophenyl phosphate to para-nitrophenol conversion at 100 uM by spectrophotometry. In outline: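 GST-tagged human PTP1B, expressed in E. coli BL21 and purified on GST beads, hydrolyses pNPP to p-nitrophenol, read as absorbance at 405 nm. Compounds were dissolved in 100% DMSO, and the inhibitory rate was recorded. BPV(phen) served as the reference.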
Consider `COc1ccc(-c2ccc(Cn3ccc4c3C(=O)NCC/C4=N\Nc3ccccn3)cc2)cc1`, for which the inhibition result is “Active”.
Take `O=C1CCNC(=O)c2[nH]ccc21`: the inhibition entry was “Active”.
For `Cc1ccc(-c2ccc(Cn3ccc4c3C(=O)NCCC4=O)cc2)cc1`, the inhibition result is “Active”.
As for `Nc1cccc(-c2ccc(Cn3ccc4c3C(=O)NCCC4=O)cc2)c1`, the inhibition entry was “inactive”.
The same measure, in the same setting: with `O=C1CCNC(=O)c2c1ccn2Cc1ccc(-c2ccccc2)cc1` the entry was “inactive”.
Still for that read-out and setting: with `CCCOc1ccc(-c2ccc(Cn3ccc4c3C(=O)NCCC4=O)cc2)cc1` the entry was “Active”; with `CCc1ccc(-n2ccc3c2C(=O)NCCC3=O)cc1`, “inactive”; with `CC(=O)c1ccc(-n2ccc3c2C(=O)NCCC3=O)cc1`, “inactive”.
Turning to `COc1ccc(-c2ccc(Cn3ccc4c3C(=O)NCCC4=O)cc2)cc1`, the inhibition result is “Active”.
Same read-out and setting: for `NC(=O)c1ccccc1-c1ccc(Cn2ccc3c2C(=O)NCCC3=O)cc1` the value was “inactive”; for `O=C1CCNC(=O)c2c1ccn2-c1ccccc1`, “inactive”.
Consider `O=C1NCCC(O)c2ccn(Cc3ccc(-c4ccccc4)cc3)c21` (centres undefined), for which the inhibition result is “inactive”.
On the same count and under the same terms, for `O=C1CCNC(=O)c2c1ccn2Cc1ccc(-c2cccc(O)c2)cc1` the value was “inactive”.
As for `O=C1c2c(ccn2Cc2ccccc2)/C(=N/O)CCN1Cc1ccccc1`, the inhibition entry was “inactive”.
Still for that read-out and setting: with `O=C1CCNC(=O)c2c1ccn2-c1ccc(C(F)(F)F)cc1` the entry was “inactive”; with `O=C1CCNC(=O)c2c1ccn2Cc1ccccc1`, “inactive”.
Turning to `O=C1NCC=Cc2ccn(Cc3ccccc3)c21`, the inhibition result is “inactive”.
Same read-out and setting: for `COc1ccc(-c2ccc(Cn3ccc4c3C(=O)N(C)CCC4=O)cc2)cc1` the value was “Active”.
In the case of `O=C1CCNC(=O)c2c1ccn2-c1ccc(-c2ccccc2)cc1`, the inhibition result is “inactive”.
Still for that read-out and setting: for `O=C1CCN(Cc2ccccc2)C(=O)c2c1ccn2Cc1ccccc1` the value was “inactive”; for `N#Cc1ccccc1-c1ccc(Cn2ccc3c2C(=O)NCCC3=O)cc1`, “inactive”.
Regarding `CCCCOc1ccc(-c2ccc(Cn3ccc4c3C(=O)NCCC4=O)cc2)cc1`, the inhibition entry was “Active”.
The same measure, in the same setting: for `O=C1NCCC(O)c2ccn(Cc3ccccc3)c21` (centres undefined) the value was “inactive”; for `O=C1CCNC(=O)c2c1ccn2Cc1ccc(-c2ccc(O)cc2)cc1`, “Active”; for `COc1ccc(-n2ccc3c2C(=O)NCCC3=O)cc1`, “inactive”.
Turning to `COc1ccc(-c2ccc(Cn3c4c(c5ccccc53)C(=O)CCNC4=O)cc2)cc1`, the inhibition result is “Active”.
